Measured values reported in ChEMBL document CHEMBL4725354 (J Med Chem, 2020).
pIC50: −log10 of the molar value.

What follows are compounds tested on MDCK-II (assay: Cytotoxicity against MDCK2 cells assessed as reduction in cell viability at 10 uM after 72 hrs by MTT assay). Conditions: dog; call rule not given here.
Assay type: cell-based, Canis lupus familiaris
Method in brief: (§1)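 Single-concentration screen at 10 µM in MDCK II BCRP and parental MDCK II cells. MTT assay, 72 h at 37 °C, 5% CO2. Viability referenced to culture medium (100%) and 10% DMSO (0%). Mean ± SEM of at least three independent experiments with duplicates.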

| Compound | Activity |
| --- | --- |
| Cc1cc(Nc2ccc(C#N)c(C#N)c2)nc(-c2ccccc2)n1 | Non-Toxic |
| COc1ccc(Nc2cc(C)nc(-c3ccccc3)n2)cc1F | Non-Toxic |
| Cc1cc(Nc2ccc(CC#N)cc2)nc(-c2ccccc2)n1 | Non-Toxic |
| Cc1cc(Nc2ccc3c(c2)C(=O)NC3=O)nc(-c2ccccc2)n1 | Non-Toxic |
| Cc1cc(Nc2cccc(Cl)c2)nc(-c2ccccc2)n1 | Non-Toxic |

These compounds were tested against T1, ATP-dependent translocase ABCB1 (Homo sapiens, UniProt P08183) (assay: Inhibition of human ABCB1 expressed in A2780/ADR cells preincubated for 30 mins followed by calcein AM addition and measured every 60 secs for 60 mins by fluorescence assay). Conditions: not given.
T1 sequence (P08183 whole entry): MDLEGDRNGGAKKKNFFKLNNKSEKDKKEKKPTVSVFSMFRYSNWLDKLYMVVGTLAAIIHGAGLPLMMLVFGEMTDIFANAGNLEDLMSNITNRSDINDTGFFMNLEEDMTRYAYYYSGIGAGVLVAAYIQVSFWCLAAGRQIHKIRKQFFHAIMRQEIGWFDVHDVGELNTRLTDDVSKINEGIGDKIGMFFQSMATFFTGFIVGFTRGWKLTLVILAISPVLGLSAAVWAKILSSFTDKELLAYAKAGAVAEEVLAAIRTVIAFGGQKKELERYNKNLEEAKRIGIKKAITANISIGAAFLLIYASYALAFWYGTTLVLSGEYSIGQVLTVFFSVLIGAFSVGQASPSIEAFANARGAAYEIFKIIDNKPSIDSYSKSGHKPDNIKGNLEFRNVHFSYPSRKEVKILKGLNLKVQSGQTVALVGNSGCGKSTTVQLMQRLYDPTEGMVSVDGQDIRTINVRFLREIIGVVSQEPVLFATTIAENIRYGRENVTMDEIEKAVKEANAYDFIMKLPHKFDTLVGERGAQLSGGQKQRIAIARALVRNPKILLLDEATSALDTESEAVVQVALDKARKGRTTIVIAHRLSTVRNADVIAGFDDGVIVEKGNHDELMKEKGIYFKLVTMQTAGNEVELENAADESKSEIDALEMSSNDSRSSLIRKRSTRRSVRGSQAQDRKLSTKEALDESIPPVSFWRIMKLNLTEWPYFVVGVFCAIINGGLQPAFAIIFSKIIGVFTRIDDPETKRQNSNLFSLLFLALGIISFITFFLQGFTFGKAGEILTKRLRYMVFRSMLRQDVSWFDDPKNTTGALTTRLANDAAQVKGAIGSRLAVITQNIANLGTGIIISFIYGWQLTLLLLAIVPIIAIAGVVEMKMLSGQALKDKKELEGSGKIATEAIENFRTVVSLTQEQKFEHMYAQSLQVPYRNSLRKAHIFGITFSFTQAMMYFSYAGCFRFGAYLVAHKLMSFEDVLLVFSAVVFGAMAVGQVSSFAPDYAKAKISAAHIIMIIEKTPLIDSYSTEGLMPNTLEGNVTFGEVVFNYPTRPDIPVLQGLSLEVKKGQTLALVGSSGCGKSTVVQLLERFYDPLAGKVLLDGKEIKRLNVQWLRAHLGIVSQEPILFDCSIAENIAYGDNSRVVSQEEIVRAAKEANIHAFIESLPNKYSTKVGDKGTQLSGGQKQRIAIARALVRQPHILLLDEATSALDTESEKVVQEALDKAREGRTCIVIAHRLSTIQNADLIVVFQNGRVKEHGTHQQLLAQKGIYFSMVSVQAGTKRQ
Assay type: cell-based
Method in brief: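 ABCB1 in A2780/ADR cells (kept resistant by one passage in 1 µM doxorubicin every 10 passages). 30,000 cells per well in Krebs-HEPES buffer, preincubated 30 min at 37 °C with inhibitor. Calcein AM added from a 3.125 µM solution. Fluorescence (ex 485, em 520 nm) read every 60 s for 60 min. Initial linear slopes vs log concentration fitted to give IC50.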

| Compound | pIC50 |
| --- | --- |
| COc1ccc(Nc2cc(C)nc(-c3ccccc3)n2)cc1F | 5.05 |
| Cc1cc(Nc2ccc(CC#N)cc2)nc(-c2ccccc2)n1 | 4.80 |
| Cc1cc(Nc2ccc3c(c2)C(=O)NC3=O)nc(-c2ccccc2)n1 | 4.75 |
| Cc1cc(Nc2cccc(Cl)c2)nc(-c2ccccc2)n1 | 5.23 |

These compounds were tested on MDCK-II (assay: Cytotoxicity against MDCK2 cells over expressing human ABCG2 at 10 uM assessed as reduction in cell viability after 72 hrs by MTT assay). Conditions: dog.
Assay type: ADME, cell-based, Canis lupus familiaris
Method in brief: as §1

| Compound | Activity |
| --- | --- |
| Cc1cc(Nc2ccc(C#N)c(C#N)c2)nc(-c2ccccc2)n1 | Non-Toxic |
| COc1ccc(Nc2cc(C)nc(-c3ccccc3)n2)cc1F | Non-Toxic |
| Cc1cc(Nc2ccc(CC#N)cc2)nc(-c2ccccc2)n1 | Non-Toxic |
| Cc1cc(Nc2ccc3c(c2)C(=O)NC3=O)nc(-c2ccccc2)n1 | Non-Toxic |
| Cc1cc(Nc2cccc(Cl)c2)nc(-c2ccccc2)n1 | Non-Toxic |

Each compound was assayed against T1, ATP-dependent translocase ABCB1 (assay: Inhibition of human ABCB1-mediated multidrug resistance in human A2780/ADR cells assessed as potentiation of doxorubicin-induced cytotoxicity by measuring half maximal reversal concentration after 72 hrs by MTT assay). Conditions: not given.
Assay type: cell-based

| Compound | inhibition (INH) |
| --- | --- |
| Cc1cc(Nc2cccc(Cl)c2)nc(-c2ccccc2)n1 | Not Active |

What follows are compounds tested against T2, ABCG2 (Homo sapiens, UniProt Q9UNQ0) (assay: Inhibition of human ABCG2 expressed in MDCK2 cells co-expressing GFP preincubated for 15 mins followed by pheophorbideA addition and measured after 2 hrs by flow cytometric analysis relative to control). Conditions: probe pheophorbide A, read-out: Imax.
T2 sequence (Q9UNQ0 whole entry): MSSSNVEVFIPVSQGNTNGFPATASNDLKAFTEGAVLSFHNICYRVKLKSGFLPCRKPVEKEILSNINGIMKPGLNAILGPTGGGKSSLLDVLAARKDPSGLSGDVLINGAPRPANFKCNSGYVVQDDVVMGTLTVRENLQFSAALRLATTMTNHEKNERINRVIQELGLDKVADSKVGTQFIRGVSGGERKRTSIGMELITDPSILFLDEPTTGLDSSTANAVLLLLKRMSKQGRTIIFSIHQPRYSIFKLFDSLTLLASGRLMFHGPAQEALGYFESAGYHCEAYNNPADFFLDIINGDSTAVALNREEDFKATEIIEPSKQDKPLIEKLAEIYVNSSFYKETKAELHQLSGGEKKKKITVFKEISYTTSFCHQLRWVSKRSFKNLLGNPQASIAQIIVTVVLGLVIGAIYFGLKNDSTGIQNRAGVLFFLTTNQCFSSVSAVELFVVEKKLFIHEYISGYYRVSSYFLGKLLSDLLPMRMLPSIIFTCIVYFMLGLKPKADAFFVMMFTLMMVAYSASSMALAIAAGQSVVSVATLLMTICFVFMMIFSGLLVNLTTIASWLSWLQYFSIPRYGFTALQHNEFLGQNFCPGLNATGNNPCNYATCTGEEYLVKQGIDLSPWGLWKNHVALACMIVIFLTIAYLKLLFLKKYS
Assay type: cell-based, MDCK-II

| Compound | Emax at 2 h [%] |
| --- | --- |
| Cc1cc(Nc2ccc(C#N)c(C#N)c2)nc(-c2ccccc2)n1 | 100 |
| COc1ccc(Nc2cc(C)nc(-c3ccccc3)n2)cc1F | 100 |
| Cc1cc(Nc2ccc(CC#N)cc2)nc(-c2ccccc2)n1 | 100 |
| Cc1cc(Nc2ccc3c(c2)C(=O)NC3=O)nc(-c2ccccc2)n1 | 101 |
| Cc1cc(Nc2cccc(Cl)c2)nc(-c2ccccc2)n1 | 100 |

The compounds below were run against T2, ABCG2 (assay: Inhibition of human ABCG2 expressed in MDCK2 cells co-expressing GFP preincubated for 30 mins followed by Hoechst 33342 addition and measured every 60 sec for 120 mins by fluorescence assay relative to control). Conditions: probe Hoechst 33342, read-out: Imax.
Assay type: cell-based, MDCK-II
Method in brief: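 MDCK II cells transfected with human ABCG2 cDNA C-terminally fused to GFP. Steady-state means vs log concentration fitted by 3- or 4-parameter logistic to give IC50.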

| Compound | Emax at 2 h [%] |
| --- | --- |
| Cc1cc(Nc2ccc(C#N)c(C#N)c2)nc(-c2ccccc2)n1 | 117 |
| COc1ccc(Nc2cc(C)nc(-c3ccccc3)n2)cc1F | 100 |
| Cc1cc(Nc2ccc(CC#N)cc2)nc(-c2ccccc2)n1 | 100 |
| Cc1cc(Nc2ccc3c(c2)C(=O)NC3=O)nc(-c2ccccc2)n1 | 105 |
| Cc1cc(Nc2cccc(Cl)c2)nc(-c2ccccc2)n1 | 100 |

The compounds below were run against T3, Broad substrate specificity ATP-binding cassette transporter ABCG2 (Homo sapiens, UniProt Q9UNQ0) (assay: Inhibition of human ABCG2 expressed in MDCK2 cells co-expressing GFP preincubated for 15 mins followed by pheophorbideA addition and measured after 2 hrs by flow cytometric analysis). Conditions: not given.
T3 sequence (Q9UNQ0 whole entry): T2 sequence (Q9UNQ0 whole entry)
Assay type: cell-based, MDCK-II
Method in brief: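 Pheophorbide A added to 0.5 µM final and incubated 2 h. Read by flow cytometry (ex 488, em 695/50 nm); GFP expression checked at 525/30 nm. IC50 from 3- or 4-parameter logistic fit.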

| Compound | pIC50 |
| --- | --- |
| Cc1cc(Nc2ccc(C#N)c(C#N)c2)nc(-c2ccccc2)n1 | 6.26 |
| COc1ccc(Nc2cc(C)nc(-c3ccccc3)n2)cc1F | 5.88 |
| Cc1cc(Nc2ccc(CC#N)cc2)nc(-c2ccccc2)n1 | 5.44 |
| Cc1cc(Nc2ccc3c(c2)C(=O)NC3=O)nc(-c2ccccc2)n1 | 6.38 |
| Cc1cc(Nc2cccc(Cl)c2)nc(-c2ccccc2)n1 | 6.00 |

What follows are compounds tested against T3, Broad substrate specificity ATP-binding cassette transporter ABCG2 (assay: Inhibition of human ABCG2 expressed in MDCK2 cells co-expressing GFP preincubated for 30 mins followed by Hoechst 33342 addition and measured every 60 sec for 120 mins by fluorescence assay). Conditions: not given.
Assay type: cell-based, MDCK-II
Method in brief: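 MDCK II cells transfected with human ABCG2 cDNA C-terminally fused to GFP. Hoechst 33342 added at 1 µM final. Fluorescence (ex 355, em 460 nm) read every 60 s for 120 min. Steady-state means vs log concentration fitted by 3- or 4-parameter logistic to give IC50.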

| Compound | pIC50 |
| --- | --- |
| Cc1cc(Nc2ccc(C#N)c(C#N)c2)nc(-c2ccccc2)n1 | 6.73 |
| COc1ccc(Nc2cc(C)nc(-c3ccccc3)n2)cc1F | 6.06 |
| Cc1cc(Nc2ccc(CC#N)cc2)nc(-c2ccccc2)n1 | 5.60 |
| Cc1cc(Nc2ccc3c(c2)C(=O)NC3=O)nc(-c2ccccc2)n1 | 6.60 |
| Cc1cc(Nc2cccc(Cl)c2)nc(-c2ccccc2)n1 | 6.09 |

These compounds were tested against Multidrug resistance-associated protein 1 (Homo sapiens, UniProt P33527) (assay: Inhibition of human ABCC1-mediated multidrug resistance in MDCK2 cells assessed as potentiation of doxorubicin-induced cytotoxicity by measuring half maximal reversal concentration after 72 hrs by MTT assay). Conditions: mdck-ii.
Chain of Multidrug resistance-associated protein 1 (P33527 whole entry): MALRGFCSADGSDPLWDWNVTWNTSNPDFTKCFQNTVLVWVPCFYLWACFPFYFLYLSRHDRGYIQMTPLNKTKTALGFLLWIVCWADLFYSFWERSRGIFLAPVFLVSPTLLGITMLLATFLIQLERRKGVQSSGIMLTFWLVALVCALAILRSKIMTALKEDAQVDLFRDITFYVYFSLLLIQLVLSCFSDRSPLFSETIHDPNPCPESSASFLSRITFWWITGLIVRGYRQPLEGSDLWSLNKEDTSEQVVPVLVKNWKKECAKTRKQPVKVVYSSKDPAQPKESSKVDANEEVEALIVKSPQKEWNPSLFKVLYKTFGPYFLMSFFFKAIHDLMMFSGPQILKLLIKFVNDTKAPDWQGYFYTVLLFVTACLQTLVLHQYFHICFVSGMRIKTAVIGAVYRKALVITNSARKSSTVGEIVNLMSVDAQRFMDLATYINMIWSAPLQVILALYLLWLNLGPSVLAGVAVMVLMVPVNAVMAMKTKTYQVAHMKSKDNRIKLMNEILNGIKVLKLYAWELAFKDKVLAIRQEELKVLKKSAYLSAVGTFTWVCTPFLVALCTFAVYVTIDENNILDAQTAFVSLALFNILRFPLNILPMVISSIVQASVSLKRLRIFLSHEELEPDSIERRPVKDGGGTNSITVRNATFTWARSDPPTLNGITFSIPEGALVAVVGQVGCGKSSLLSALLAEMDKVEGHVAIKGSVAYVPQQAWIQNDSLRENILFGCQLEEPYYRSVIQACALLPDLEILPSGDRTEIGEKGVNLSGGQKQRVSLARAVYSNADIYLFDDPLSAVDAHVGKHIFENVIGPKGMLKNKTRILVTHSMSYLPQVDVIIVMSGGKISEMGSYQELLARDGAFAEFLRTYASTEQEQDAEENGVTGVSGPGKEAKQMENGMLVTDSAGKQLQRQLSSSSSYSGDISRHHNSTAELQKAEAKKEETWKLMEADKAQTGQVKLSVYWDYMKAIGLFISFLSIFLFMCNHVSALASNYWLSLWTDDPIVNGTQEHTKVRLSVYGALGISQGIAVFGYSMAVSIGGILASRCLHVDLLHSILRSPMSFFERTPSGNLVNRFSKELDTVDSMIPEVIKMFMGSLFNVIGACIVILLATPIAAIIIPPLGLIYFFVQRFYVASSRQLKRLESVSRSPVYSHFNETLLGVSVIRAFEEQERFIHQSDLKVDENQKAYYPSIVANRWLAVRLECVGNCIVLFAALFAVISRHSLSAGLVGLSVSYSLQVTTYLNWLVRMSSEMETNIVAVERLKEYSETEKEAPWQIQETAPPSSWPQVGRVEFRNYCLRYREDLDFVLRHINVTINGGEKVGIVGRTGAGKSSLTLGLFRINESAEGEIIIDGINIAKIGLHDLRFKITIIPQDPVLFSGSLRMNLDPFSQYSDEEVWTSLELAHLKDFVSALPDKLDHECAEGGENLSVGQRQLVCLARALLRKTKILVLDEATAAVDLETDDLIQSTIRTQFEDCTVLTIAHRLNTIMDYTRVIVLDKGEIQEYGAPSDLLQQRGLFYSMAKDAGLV
Assay type: cell-based

| Compound | inhibition (INH) |
| --- | --- |
| Cc1cc(Nc2cccc(Cl)c2)nc(-c2ccccc2)n1 | Not Active |
